From ChEMBL document CHEMBL1165909, “Analgesic, anti-pyretic and DNA cleavage studies of novel pyrimidine derivatives of coumarin moiety” (Eur J Med Chem, 2010)
The source made the active and inactive calls. No cut-off for these calls is given here.

Columns and labels:
Rattus norvegicus [1] = assay: Acute toxicity in albino Wistar rat assessed as mortality at up to 3 g/kg, po after 24 hrs; assay type: organism-based; conditions: in vivo, 3000 mg/kg
Procedure, shortened: (§1)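 Albino rats of either sex, groups of six, dosed from 100 up to 3000 mg kg^-1 body weight. Watched continuously for 8 h for signs such as altered motor activity, ataxia, tremors, convulsions, sedation and lacrimation. Killed at 24 h; stomach, intestine and liver inspected under magnifying lenses for ulcer-haemorrhagic spots.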

Rattus norvegicus [2] = assay: Acute toxicity in albino Wistar rat assessed as sedation at up to 3 g/kg, po after 24 hrs; assay type: organism-based; conditions: in vivo, 3000 mg/kg; procedure, shortened: as §1
Rattus norvegicus [3] = assay: Acute toxicity in albino Wistar rat assessed as convulsion at up to 3 g/kg, po after 24 hrs; assay type: organism-based; conditions: in vivo, 3000 mg/kg; procedure, shortened: as §1
Rattus norvegicus [4] = assay: Acute toxicity in albino Wistar rat assessed as tremors at up to 3 g/kg, po after 24 hrs; assay type: organism-based; conditions: in vivo, 3000 mg/kg; procedure, shortened: as §1
Rattus norvegicus [5] = assay: Acute toxicity in albino Wistar rat assessed as ulceration at up to 3 g/kg, po after 24 hrs; assay type: organism-based; conditions: in vivo, 3000 mg/kg; procedure, shortened: as §1
Rattus norvegicus [6] = assay: Acute toxicity in albino Wistar rat assessed as haemorrhagic spots at up to 3 g/kg, po after 24 hrs; assay type: organism-based; conditions: in vivo, 3000 mg/kg; procedure, shortened: as §1
Rattus norvegicus [7] = assay: Acute toxicity in albino Wistar rat assessed as stomach ulcerhaemorrhagic spots at up to 3 g/kg, po after 24 hrs; assay type: organism-based; conditions: in vivo, 3000 mg/kg; procedure, shortened: as §1
Rattus norvegicus [8] = assay: Acute toxicity in albino Wistar rat assessed as intestine ulcerhaemorrhagic spots at up to 3 g/kg, po after 24 hrs; assay type: organism-based; conditions: in vivo, 3000 mg/kg; procedure, shortened: as §1
Rattus norvegicus [9] = assay: Analgesic activity in albino Wistar rat assessed as reaction time required for tail flicking at 25 mg/kg, po after 30 mins by tail-flick method (reference value: 3.97 +/- 0.287 sec); assay type: functional
Rattus norvegicus [10] = assay: Analgesic activity in albino Wistar rat assessed as reaction time required for tail flicking at 25 mg/kg, po after 60 mins by tail-flick method (reference value: 4 +/- 0.360 sec); assay type: functional
Rattus norvegicus [11] = assay: Analgesic activity in albino Wistar rat assessed as reaction time required for tail flicking at 25 mg/kg, po after 90 mins by tail-flick method (reference value: 3.87 +/- 0.355 sec); assay type: functional
Rattus norvegicus [12] = assay: Antipyretic activity against brewer's yeast-induced hyperthermia in albino Wistar rat assessed as change in rectal temperature at 100 mg/kg, po after 1 hr (reference value: 33.78 +/- 0.18 degC); assay type: functional
Rattus norvegicus [13] = assay: Antipyretic activity against brewer's yeast-induced hyperthermia in albino Wistar rat assessed as change in rectal temperature at 100 mg/kg, po after 3 hrs (reference value: 32.80 +/- 0.09 degC); assay type: functional
Rattus norvegicus [14] = assay: Antipyretic activity against brewer's yeast-induced hyperthermia in albino Wistar rat assessed as change in rectal temperature at 100 mg/kg, po after 5 hrs (reference value: 34.36 +/- 0.14 degC); assay type: functional
Rattus norvegicus [15] = assay: Antipyretic activity against brewer's yeast-induced hyperthermia in albino Wistar rat assessed as change in rectal temperature at 100 mg/kg, po after 6 hrs (reference value: 33.44 +/- 0.18 degC); assay type: functional
Nucleic Acid = assay: Induction of Escherichia coli DNA cleavage at 25 mg after 24 hrs by agarose gel electrophoresis method; assay type: nucleic-acid assay
Procedure, shortened: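 E. coli grown in nutrient broth 24 h at 37 °C. Genomic DNA isolated by SDS lysis, phenol (55 °C, 10 min), chloroform:isoamyl alcohol extraction and ethanol precipitation, dissolved in TAE. Compounds at 1 mg/ml in DMF added to DNA, incubated 2 h at 37 °C. Run on agarose gel at 50 V about 30 min, stained with ethidium bromide, bands compared with DNA marker.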

SMILES	Activity (Rattus norvegicus [1])	Activity (Rattus norvegicus [2])	Activity (Rattus norvegicus [3])	Activity (Rattus norvegicus [4])	Activity (Rattus norvegicus [5])	Activity (Rattus norvegicus [6])	Activity (Rattus norvegicus [7])	Activity (Rattus norvegicus [8])	Time (Rattus norvegicus [9])	Time (Rattus norvegicus [10])	Time (Rattus norvegicus [11])	T (Rattus norvegicus [12])	T (Rattus norvegicus [13])	T (Rattus norvegicus [14])	T (Rattus norvegicus [15])	Activity (Nucleic Acid)
Nc1nc(-c2ccccc2)cc(-c2ccc(OCc3cc(=O)oc4ccc5ccccc5c34)cc2)n1	Non-toxic	Non-toxic	Non-toxic	Non-toxic	Non-toxic	Non-toxic	Non-toxic	Non-toxic	4 s	7.25 s	8 s	32.8 °C	31.84 °C	32.22 °C	31.88 °C	
Cc1ccc2c(COc3ccc(-c4cc(-c5ccccc5)nc(S)n4)cc3)cc(=O)oc2c1	Non-toxic	Non-toxic	Non-toxic	Non-toxic	Non-toxic	Non-toxic	Non-toxic	Non-toxic	4.5 s	7.25 s	7.5 s	32.81 °C	32.66 °C	32.9 °C	31.82 °C	Active
O=c1cc(COc2ccc(-c3cc(-c4ccccc4)nc(O)n3)cc2)c2cc(Cl)ccc2o1	Non-toxic	Non-toxic	Non-toxic	Non-toxic	Non-toxic	Non-toxic	Non-toxic	Non-toxic	4.02 s	4.04 s	4.25 s	33.18 °C	32.64 °C	33.28 °C	32.61 °C	Active
Nc1nc(-c2ccccc2)cc(-c2ccc(OCc3cc(=O)oc4ccc(Cl)cc34)cc2)n1	Non-toxic	Non-toxic	Non-toxic	Non-toxic	Non-toxic	Non-toxic	Non-toxic	Non-toxic	5.02 s	7 s	7.1 s	32.74 °C	32.45 °C	32.09 °C	32.54 °C	
Cc1ccc2oc(=O)cc(COc3ccc(-c4cc(-c5ccccc5)nc(O)n4)cc3)c2c1	Non-toxic	Non-toxic	Non-toxic	Non-toxic	Non-toxic	Non-toxic	Non-toxic	Non-toxic	4.48 s	5.46 s	6.2 s	33.18 °C	32.31 °C	33.12 °C	32.97 °C	Active
Cc1ccc2oc(=O)cc(COc3ccc(-c4cc(-c5ccccc5)nc(N)n4)cc3)c2c1	Non-toxic	Non-toxic	Non-toxic	Non-toxic	Non-toxic	Non-toxic	Non-toxic	Non-toxic	4.75 s	6.75 s	7.25 s	32.66 °C	31.68 °C	33.3 °C	33 °C	
O=c1cc(COc2ccc(-c3cc(-c4ccccc4)nc(S)n3)cc2)c2ccc3ccccc3c2o1	Non-toxic	Non-toxic	Non-toxic	Non-toxic	Non-toxic	Non-toxic	Non-toxic	Non-toxic	4.52 s	5.25 s	6.25 s	33.01 °C	32 °C	33.09 °C	32.5 °C	Active
Cc1c(N(C)CS(=O)(=O)[O-])c(=O)n(-c2ccccc2)n1C.[Na+] [DIPYRONE SODIUM]									5.77 s	8.76 s	9.02 s					
O=c1cc(COc2ccc(-c3cc(-c4ccccc4)nc(O)n3)cc2)c2ccc3ccccc3c2o1	Non-toxic	Non-toxic	Non-toxic	Non-toxic	Non-toxic	Non-toxic	Non-toxic	Non-toxic	4.75 s	6.25 s	7.25 s	32.25 °C	32.68 °C	33.44 °C	32.74 °C	Active
Cc1ccc2oc(=O)cc(COc3ccc(-c4cc(-c5ccccc5)nc(S)n4)cc3)c2c1	Non-toxic	Non-toxic	Non-toxic	Non-toxic	Non-toxic	Non-toxic	Non-toxic	Non-toxic	4.5 s	6.5 s	7.45 s	32.55 °C	32.77 °C	32.8 °C	31.98 °C	
Cc1ccc2c(COc3ccc(-c4cc(-c5ccccc5)nc(N)n4)cc3)cc(=O)oc2c1	Non-toxic	Non-toxic	Non-toxic	Non-toxic	Non-toxic	Non-toxic	Non-toxic	Non-toxic	5.1 s	6.75 s	7.5 s	32.74 °C	32.6 °C	33.8 °C	32.8 °C	Active
Nc1nc(-c2ccccc2)cc(-c2ccc(OCc3cc(=O)oc4c3ccc3ccccc34)cc2)n1	Non-toxic	Non-toxic	Non-toxic	Non-toxic	Non-toxic	Non-toxic	Non-toxic	Non-toxic	4.04 s	4.75 s	5 s	32.68 °C	31.4 °C	32.51 °C	32.09 °C	
O=c1cc(COc2ccc(-c3cc(-c4ccccc4)nc(S)n3)cc2)c2c(ccc3ccccc32)o1	Non-toxic	Non-toxic	Non-toxic	Non-toxic	Non-toxic	Non-toxic	Non-toxic	Non-toxic	4.25 s	4.5 s		32.92 °C	31.98 °C	33.01 °C	32.66 °C	Active
O=c1cc(COc2ccc(-c3cc(-c4ccccc4)nc(S)n3)cc2)c2cc(Cl)ccc2o1	Non-toxic	Non-toxic	Non-toxic	Non-toxic	Non-toxic	Non-toxic	Non-toxic	Non-toxic	5.1 s	7.54 s	8.5 s	32.5 °C	32.61 °C	32.84 °C	32.84 °C	
O=c1cc(COc2ccc(-c3cc(-c4ccccc4)nc(O)n3)cc2)c2c(ccc3ccccc32)o1	Non-toxic	Non-toxic	Non-toxic	Non-toxic	Non-toxic	Non-toxic	Non-toxic	Non-toxic	5 s	8.25 s	8.87 s	32.22 °C	32.72 °C	32.82 °C	32.68 °C	Active
